Series [1] deals with SH-SY5Y. The series can be described thus: Antioxidant activity in human SH-SY5Y cells assessed as decrease in t-BuOOH-induced intracellular ROS production at 5 to 20 uM incubated for 24 hrs prior to t-BuOOH challenge measured after 30 mins by DCFHDA-based fluorescence assay. The class given is functional, cell-based. A digest of the protocol: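 SH-SY5Y cells (DMEM, 10% FCS, 37 °C, 5% CO2) seeded 1 × 10^4/well and grown 24 h. Compound added for 24 h; Trolox control at 5, 10, 20 μM. Cells are then washed, loaded with 5 μM DCFH-DA in PBS for 30 min, and challenged with 0.1 mM t-BuOOH for 30 min. Fluorescence read at ex 485/em 535 nm. Result is % of control by formula; three independent experiments in sextuplicate.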

Series [2] addresses T1, Amine oxidase [flavin-containing] B (Homo sapiens, UniProt P27338).
T1 sequence (P27338 whole entry): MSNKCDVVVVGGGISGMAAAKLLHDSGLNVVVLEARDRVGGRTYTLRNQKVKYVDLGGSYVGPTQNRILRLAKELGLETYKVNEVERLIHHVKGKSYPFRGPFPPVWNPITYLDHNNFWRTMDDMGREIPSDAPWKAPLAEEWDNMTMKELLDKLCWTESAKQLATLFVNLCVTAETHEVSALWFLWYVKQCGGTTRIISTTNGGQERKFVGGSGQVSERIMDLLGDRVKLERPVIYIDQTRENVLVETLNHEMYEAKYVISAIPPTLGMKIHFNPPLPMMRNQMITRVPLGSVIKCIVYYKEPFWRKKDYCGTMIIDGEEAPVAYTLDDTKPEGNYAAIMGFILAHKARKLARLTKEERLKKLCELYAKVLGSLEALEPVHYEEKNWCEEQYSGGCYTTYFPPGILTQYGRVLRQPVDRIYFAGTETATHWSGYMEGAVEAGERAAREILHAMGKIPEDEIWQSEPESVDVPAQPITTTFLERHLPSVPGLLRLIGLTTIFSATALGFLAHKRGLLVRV

Series [3] addresses T2, Amine oxidase [flavin-containing] A (Homo sapiens, UniProt P21397).
T2 sequence (P21397 whole entry): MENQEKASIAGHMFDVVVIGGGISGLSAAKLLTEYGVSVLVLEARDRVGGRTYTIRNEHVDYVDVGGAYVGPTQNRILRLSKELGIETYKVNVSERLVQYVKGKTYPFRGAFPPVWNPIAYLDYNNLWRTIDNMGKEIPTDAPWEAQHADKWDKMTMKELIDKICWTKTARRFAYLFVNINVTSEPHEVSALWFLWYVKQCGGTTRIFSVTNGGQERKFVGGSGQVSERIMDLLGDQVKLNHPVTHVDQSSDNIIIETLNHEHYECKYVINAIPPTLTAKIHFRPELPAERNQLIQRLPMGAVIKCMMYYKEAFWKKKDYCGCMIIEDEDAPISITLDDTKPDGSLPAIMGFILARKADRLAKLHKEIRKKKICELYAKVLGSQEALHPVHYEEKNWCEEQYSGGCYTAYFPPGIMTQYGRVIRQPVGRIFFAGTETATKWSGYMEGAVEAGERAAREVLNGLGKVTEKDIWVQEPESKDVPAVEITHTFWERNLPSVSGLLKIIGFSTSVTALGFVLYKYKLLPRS
The series can be described thus: Inhibition of human recombinant MAOA using p-tyramine as substrate incubated for 15 mins prior to substrate addition measured after 20 mins by fluorescence plate reader analysis.

Series [4] in a line: Cytotoxicity against human SH-SY5Y cells assessed as cell viability at 10 uM after 24 hrs by MTT assay. Format: cell-based. The essentials:
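SH-SY5Y cells seeded 5 × 10^4/well, then exposed to compound for 24 h at 37 °C. MTT (0.5 mg/mL final) added for 4 h; formazan dissolved in DMSO and read at 570 nm. Viability is treated/untreated absorbance × 100, each corrected for zero-day control. Three independent experiments in sextuplicate.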
(In general: Formazan colour is commonly taken as a measure of viable cells.)

Series [5] addresses Amyloid-beta precursor protein (Homo sapiens, UniProt P05067).
Series [6] concerns the target Cholinesterase (Equus caballus, UniProt P81908). The series can be described thus: Inhibition of equine serum BuChE using butylthiocholine chloride as substrate preincubated for 15 mins followed by substrate addition measured every 1 min by Ellman's method. (Ellman's reagent forms a yellow product with free thiols.)
Series [7] deals with Acetylcholinesterase (Electrophorus electricus, UniProt O42275). The series can be described thus: Inhibition of electric eel AChE using acetylthiocholine chloride as substrate preincubated for 15 mins followed by substrate addition measured every 1 min by Ellman's method. The essentials:
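Ellman method in 0.1 M potassium phosphate buffer, pH 8.0, 1 mL assay containing DTNB and thiocholine substrate (each 50 μL of 0.01 M stock). Enzyme (AChE stock 2.0 units/mL) preincubated with compound 15 min at 37 °C, then substrate added. A412 read at 1 min intervals at 37 °C. Each concentration in triplicate. IC50 from at least three experiments.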

Series [8] relates to Mus musculus. The series can be described thus: Acute toxicity in KM mouse at 677 to 2000 mg/kg, po after 14 days. Format: organism-based. Also on record: dose 677-2000 mg/kg, route oral. The settings on record: in vivo, 336 h. A digest of the protocol: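 Male KM mice (22 days, 18−20 g), fasted overnight with free access to water, n = 5 per group; single oral dose of 0, 677, 1333 or 2000 mg/kg suspended in 0.5% CMC-Na. Watched continuously for 4 h, intermittently for 24 h, then occasionally to day 14 for behaviour and mortality; killed day 14, heart, liver and kidneys examined macroscopically.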

Calls of active or inactive are those of the source. The rule behind the calls is not given here.

Chain of Cholinesterase (P81908 whole entry): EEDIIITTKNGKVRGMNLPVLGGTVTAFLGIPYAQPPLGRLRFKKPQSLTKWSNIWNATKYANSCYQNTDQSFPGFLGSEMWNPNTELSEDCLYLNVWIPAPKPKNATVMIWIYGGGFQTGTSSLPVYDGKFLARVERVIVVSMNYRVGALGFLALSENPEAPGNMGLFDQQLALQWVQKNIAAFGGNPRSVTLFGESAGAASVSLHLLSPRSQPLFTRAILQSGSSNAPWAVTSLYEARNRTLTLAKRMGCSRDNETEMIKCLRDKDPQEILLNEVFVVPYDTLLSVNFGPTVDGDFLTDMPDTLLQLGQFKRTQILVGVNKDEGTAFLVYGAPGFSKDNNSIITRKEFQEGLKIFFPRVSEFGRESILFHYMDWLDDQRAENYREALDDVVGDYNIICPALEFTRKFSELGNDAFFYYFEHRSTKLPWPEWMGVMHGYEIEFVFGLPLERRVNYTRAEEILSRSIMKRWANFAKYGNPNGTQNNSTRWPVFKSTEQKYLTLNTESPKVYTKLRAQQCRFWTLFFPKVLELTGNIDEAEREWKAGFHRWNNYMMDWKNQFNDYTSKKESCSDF
Chain of Amyloid-beta precursor protein (P05067 whole entry): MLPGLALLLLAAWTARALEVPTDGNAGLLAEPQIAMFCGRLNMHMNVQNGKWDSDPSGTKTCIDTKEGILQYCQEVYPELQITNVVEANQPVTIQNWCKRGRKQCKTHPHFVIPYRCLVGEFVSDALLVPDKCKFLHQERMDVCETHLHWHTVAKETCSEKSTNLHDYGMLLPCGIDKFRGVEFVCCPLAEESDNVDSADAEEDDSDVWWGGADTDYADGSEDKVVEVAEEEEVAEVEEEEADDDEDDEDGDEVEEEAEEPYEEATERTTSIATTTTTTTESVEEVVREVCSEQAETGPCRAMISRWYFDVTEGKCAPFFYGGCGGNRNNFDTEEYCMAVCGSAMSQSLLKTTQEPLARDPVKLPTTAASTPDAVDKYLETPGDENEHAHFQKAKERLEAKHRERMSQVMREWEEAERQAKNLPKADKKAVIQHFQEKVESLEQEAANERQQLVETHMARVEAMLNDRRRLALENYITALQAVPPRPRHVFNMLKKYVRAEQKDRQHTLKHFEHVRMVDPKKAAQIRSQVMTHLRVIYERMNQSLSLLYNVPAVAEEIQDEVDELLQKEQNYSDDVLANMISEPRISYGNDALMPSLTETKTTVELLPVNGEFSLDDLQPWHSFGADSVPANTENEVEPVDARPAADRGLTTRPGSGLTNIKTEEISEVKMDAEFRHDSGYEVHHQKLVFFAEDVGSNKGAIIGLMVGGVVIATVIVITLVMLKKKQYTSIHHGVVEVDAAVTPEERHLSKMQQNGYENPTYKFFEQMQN
Chain of Acetylcholinesterase (O42275 whole entry): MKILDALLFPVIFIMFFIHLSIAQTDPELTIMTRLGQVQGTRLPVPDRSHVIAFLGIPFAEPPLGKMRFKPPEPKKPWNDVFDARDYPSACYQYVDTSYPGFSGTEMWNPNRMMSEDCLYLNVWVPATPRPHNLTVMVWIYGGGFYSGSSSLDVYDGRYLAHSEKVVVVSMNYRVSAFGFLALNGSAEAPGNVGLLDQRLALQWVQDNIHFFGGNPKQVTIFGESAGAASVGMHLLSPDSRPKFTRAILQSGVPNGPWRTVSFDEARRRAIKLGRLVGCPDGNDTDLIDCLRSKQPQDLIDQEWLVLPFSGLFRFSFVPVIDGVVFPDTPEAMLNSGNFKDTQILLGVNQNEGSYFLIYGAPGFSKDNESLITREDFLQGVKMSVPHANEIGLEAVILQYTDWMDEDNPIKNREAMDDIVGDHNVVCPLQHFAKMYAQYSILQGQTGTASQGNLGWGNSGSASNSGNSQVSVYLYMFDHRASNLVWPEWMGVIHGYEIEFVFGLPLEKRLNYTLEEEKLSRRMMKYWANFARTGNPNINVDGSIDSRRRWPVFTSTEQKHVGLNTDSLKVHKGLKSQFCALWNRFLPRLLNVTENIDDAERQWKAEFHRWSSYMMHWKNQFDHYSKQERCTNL

With `Cc1c(C)c2c(c(C)c1O)CCC(C)(C(=O)O)O2` (racemic), the result in series [1] was Active.
`CN(C)c1ccc(O)c(CNc2ccc(/C=C/c3cc(O)cc(O)c3)cc2)c1`: the IC50 (in general, the midpoint of a concentration-inhibition curve) worked out at 14.1 µM in series [2]; 7.08 µM in series [3]; 6.51 µM in series [5]; 21.2 µM in series [6]; 6.27 µM in series [7]. The Activity entry in series [4] is on record as “Non-toxic”.
In the case of `COc1cc(/C=C/c2ccc(NCc3cc(N(C)C)ccc3O)cc2)cc(OC)c1`, the IC50 in series [2] is 12.2 µM; in series [3] it was 8.19 µM; in series [5], 7.56 µM; in series [6], more than 50 µM; in series [7] it was 36 µM. For the same compound, the Activity entry in series [4] and in series [8] was “Non-toxic” throughout.

These data come from ChEMBL document CHEMBL2401626 (J Med Chem, 2013).
